Results as given in ChEMBL document CHEMBL3779799, “Antifibrotic and anticancer action of 5-ene amino/iminothiazolidinones” (Eur J Med Chem, 2016).
The source made the active and inactive calls. The rule behind the calls is not given here.

Legend:
HFL1 [1] = assay: Antifibrotic activity in HFL1 cells assessed as inhibition of cell viability after 48 hrs by sulforhodamine B assay; assay type: functional, cell-based; conditions: Homo sapiens, HFL1, 48 h
Outline: (§1)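 HFL-1 human fetal lung fibroblasts (DMEM, 10% FCS, passages 14–18) seeded at 8000 cells/well, attached overnight, then exposed to a range of concentrations for 48 h in triplicate. Cells were fixed with TCA and stained with 0.4% SRB, bound dye was solubilized in Tris, and OD was read at 570 nm relative to control.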

HFL1 [2] = assay: Antifibrotic activity in HFL1 cells assessed as inhibition of cell viability at >1 uM after 48 hrs by sulforhodamine B assay relative to control; assay type: functional; conditions: Homo sapiens, HFL1, 48 h; outline: as §1
[3] = Cytotoxicity against human SF268 cells assessed as cell growth at 10^-4 M after 48 hrs by sulforhodamine B assay relative to control; assay type: functional; conditions: SF-268, 48 h, read-out: Activity
Outline: (§2)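 Cells were inoculated and preincubated 24–48 h, then exposed to a single dose of 10^-4 M for 48 h. SRB protein staining was the endpoint, and growth percent was calculated versus untreated controls.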

MCF7 = assay: Cytotoxicity against human MCF7 cells assessed as cell growth at 10^-4 M after 48 hrs by sulforhodamine B assay relative to control; assay type: functional; conditions: MCF7, 48 h, read-out: Activity; outline: as §2
NCI-H460 = assay: Cytotoxicity against human NCI-H460 cells assessed as cell growth at 10^-4 M after 48 hrs by sulforhodamine B assay relative to control; assay type: functional; conditions: NCI-H460, 48 h, read-out: Activity; outline: as §2
[4] = Antioxidant activity assessed as inhibition of superoxide anion generation measured for 3 mins by nitro blue tetrazolium assay; assay type: physicochemical; conditions: for Emax: 0.05 h
Outline: (§3)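 Cell-free superoxide generated by xanthine (1 mM) and xanthine oxidase (0.11 U/mL), with NBT (50 µM) as detector. Compounds in DMSO were tested up to 10 µM, with DMSO held at 0.1%. NBT reduction rate (dA560/dt) was read spectrophotometrically over 3 min from the linear part.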

HFL1 [5] = assay: Antifibrotic activity in HFL1 cells assessed as reduction in cell proliferation at 0.1 to 1 uM after 150 hrs by xCelligence analysis; assay type: functional, cell-based; conditions: Homo sapiens
Outline: (§4)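 HFL-1 cells were seeded at 20,000/well and monitored by real-time impedance (xCelligence). Compound or DMSO vehicle was added at ~30 h, once attachment was maximal, and cells were followed for another 150 h. P150 was taken as the signal difference between 30 h and 180 h; Pdot was the maximum slope of the curve.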

[6] = Cytotoxicity against human SNB75 cells assessed as cell growth at 10^-5 M after 48 hrs by sulforhodamine B assay relative to control; assay type: functional; conditions: SNB-75, 48 h, read-out: Activity
Outline: (§5)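 NCI ~60 human tumor cell line one-dose screen covering nine cancer types. Cells were preincubated 24–48 h, then exposed to compound at 10^-5 M for 48 h. SRB protein staining was the endpoint, and growth percent was calculated versus untreated control cells.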

[7] = Cytotoxicity against human NCI60 cells assessed as cell growth at 10^-5 M after 48 hrs by sulforhodamine B assay relative to control; assay type: functional; conditions: NCI60, 48 h, read-out: Activity; outline: as §5
[8] = Antioxidant activity assessed as inhibition of superoxide anion generation upto 10 uM measured for 3 mins by nitro blue tetrazolium assay; assay type: physicochemical; conditions: 0.05 h; outline: as §3
HFL1 [9] = assay: Antifibrotic activity in HFL1 cells assessed as reduction in cell proliferation after 150 hrs by xCelligence analysis; conditions: Homo sapiens
[10] = Cytotoxicity against human UO31 cells assessed as cell growth at 10^-5 M after 48 hrs by sulforhodamine B assay relative to control; assay type: functional; conditions: UO-31, 48 h, read-out: Activity; outline: as §5
[11] = Cytotoxicity against human RPMI8226 cells assessed as cell growth at 10^-5 M after 48 hrs by sulforhodamine B assay relative to control; assay type: functional; conditions: RPMI-8226, 48 h, read-out: Activity; outline: as §5
NCI-H522 = assay: Cytotoxicity against human NCI-H522 cells assessed as cell growth at 10^-5 M after 48 hrs by sulforhodamine B assay relative to control; assay type: functional; conditions: NCI-H522, 48 h, read-out: Activity; outline: as §5
HFL1 [12] = assay: Antifibrotic activity in HFL1 cells assessed as reduction in maximum rate of cell proliferation after 150 hrs by xCelligence analysis; assay type: functional, cell-based; conditions: Homo sapiens; outline: as §4
[13] = Growth inhibition of human HCT116 cells after 48 hrs by sulforhodamine B assay; assay type: functional; conditions: HCT-116, 48 h
Outline: (§6)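 NCI ~60-cell-line panel with five 10-fold dilutions (10^-4 to 10^-8 M) and 48 h continuous exposure, using an SRB endpoint. Percentage growth was derived from time-zero, control and treated absorbances. Values are expressed as > or < when outside the tested range.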

[14] = Growth inhibition of human NCI60 cells after 48 hrs by sulforhodamine B assay; assay type: functional; conditions: NCI60, 48 h; outline: as §6
[15] = Growth inhibition of human HOP62 cells after 48 hrs by sulforhodamine B assay; assay type: functional; conditions: HOP-62, 48 h
Outline: (§7)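 NCI ~60-cell-line panel with five 10-fold dilutions (10^-4 to 10^-8 M) and 48 h continuous exposure, using an SRB endpoint. Percentage growth was derived from time-zero, control and treated absorbances. […] Values are expressed as > or < when outside the tested range.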

[16] = Growth inhibition of human HOP92 cells after 48 hrs by sulforhodamine B assay; assay type: functional; conditions: HOP-92, 48 h; outline: as §7
U-251 = assay: Growth inhibition of human U251 cells after 48 hrs by sulforhodamine B assay; assay type: functional; conditions: U-251, 48 h; outline: as §7
MDA-MB-231 = assay: Growth inhibition of human MDA-MB-231 cells after 48 hrs by sulforhodamine B assay; assay type: functional; conditions: MDA-MB-231, 48 h; outline: as §7
[17] = read-out: LC50 (the source's name)

Structure (SMILES): O=C1CS/C(=N/N=C/c2cccnc2)N1
- IC50 (HFL1 [1]): 810 nM
- Emax (HFL1 [2]): 92.1%

Structure (SMILES): Cc1cc(O)c(C(C)C)cc1NC1=NC(=O)S/C1=C\c1ccc(Cl)cc1
- IC50 (HFL1 [1]): 30 nM
- Emax (HFL1 [2]): 75.5%

Structure (SMILES): O=C1N=C(Nc2ccc(O)cc2)S/C1=C\C=C/c1ccccc1
- growth at 100 µM [3]: 103%
- growth at 100 µM (MCF7): 124%
- growth at 100 µM (NCI-H460): 140%

Structure (SMILES): CC1S/C(=N/N=C/c2cccnc2)NC1=O (racemic)
- IC50 [4]: 1960 nM
- Emax [4]: 35.8%
- IC50 (HFL1 [1]): 830 nM
- Emax (HFL1 [2]): 84.6%

Structure (SMILES): COc1ccc(-c2nnc(/N=C3\NC(=O)CS3)o2)cc1
- IC50 [4]: 290 nM
- Emax [4]: 81.8%
- IC50 (HFL1 [1]): 470 nM
- Activity (HFL1 [5]): Active
- Emax (HFL1 [2]): 84.6%
- growth at 10 µM [6]: 71.9%
- growth at 10 µM [7]: 102%

Structure (SMILES): O=C(CC1SC(=Nc2cccc(O)c2)NC1=O)Nc1ccc(Br)cc1 (racemic)
- inhibition (INH) [8]: Not Active
- IC50 (HFL1 [1]): 160 nM
- Emax (HFL1 [2]): 77.6%

Structure (SMILES): COc1ccccc1NC(=O)CSc1nnc(/N=C2\NC(=O)CS2)s1
- inhibition (INH) [8]: Not Active
- IC50 (HFL1 [1]): 400 nM
- Activity (HFL1 [5]): Active
- Emax (HFL1 [2]): 75%

Structure (SMILES): O=C1CS/C(=N\N=C/c2cccnc2)N1Cc1ccco1
- IC50 (HFL1 [1]): 500 nM
- Emax (HFL1 [2]): 69.4%

Structure (SMILES): Cc1ccc(=O)n(-c2ccccc2)c1 [PIRFENIDONE]
- Activity (HFL1 [9]): Dose-dependent effect
- inhibition (INH) [8]: Not Active
- IC50 (HFL1 [1]): 710 nM
- growth at 10 µM [10]: 76.9%
- Emax (HFL1 [2]): 78.5%
- growth at 10 µM [11]: 76%
- growth at 10 µM (NCI-H522): 79.8%
- growth at 10 µM [7]: 96.3%

Structure (SMILES): C=CCN1C(=O)/C(=C2/C(=O)Nc3ccccc32)S/C1=N\c1nccs1
- growth at 100 µM [3]: 82%
- IC50 [4]: 1320 nM
- Emax [4]: 86.5%
- IC50 (HFL1 [1]): 90 nM
- Activity (HFL1 [5]): Active
- growth at 100 µM (MCF7): 76%
- growth at 100 µM (NCI-H460): 49%
- Emax (HFL1 [2]): 65.9%

Structure (SMILES): COc1ccccc1NC(=O)CSc1nnc(NC2=NC(=O)/C(=C/c3ccc(Cl)cc3)S2)s1
- IC50 (HFL1 [1]): 40 nM
- Emax (HFL1 [2]): 17.4%

Structure (SMILES): O=C1N=C(Nc2ccc(Cl)cc2)/C(=C/c2cccs2)S1
- inhibition (INH) [8]: Not Active
- IC50 (HFL1 [1]): 570 nM
- Activity (HFL1 [5]): Active
- Emax (HFL1 [2]): 79%
- Activity (HFL1 [12]): Dose-dependent effect

Structure (SMILES): NS(=O)(=O)c1ccc(NC2=NC(=O)C(CC(=O)Nc3ccc(Br)cc3)S2)cc1 (racemic)
- GI50 [13]: 21.8 µM
- TGI [13]: 43.5 µM
- CC50 [13, 17]: 86.7 µM
- growth at 100 µM [3]: 45%
- GI50 [14]: 58.9 µM
- CC50 ([14]; read-out: pLC50 (the source's name) (converted)): 97.7 µM
- TGI ([14]; read-out: pTGI (converted)): 89.1 µM
- GI50 [15]: 15.6 µM
- TGI [15]: 31.7 µM
- CC50 [15, 17]: 64.3 µM
- growth at 100 µM (MCF7): 24%
- GI50 [16]: 24.3 µM
- TGI [16]: 58.3 µM
- CC50 [16, 17]: > 100 µM
- growth at 100 µM (NCI-H460): 88%
- GI50 (U-251): 20.7 µM
- LC50 (concentration killing 50% of cells) (U-251): 94.3 µM
- TGI (U-251): 44.2 µM
- GI50 (MDA-MB-231): 18.5 µM
- TGI (MDA-MB-231): 38.2 µM
- CC50 (MDA-MB-231; [17]): 78.6 µM
